ChEMBL document CHEMBL2046296, “Synthesis and antidepressant activity of arylalkanol-piperidine derivatives as triple reuptake inhibitors” (Eur J Med Chem, 2012)

What was measured:
[1] = target: Sodium-dependent dopamine transporter (Homo sapiens, UniProt Q01959); assay: Inhibition of [3H]dopamine uptake at human DAT expressed in HEK293 cells at 10 uM after 10 mins by scintillation counting
[2] = target: T1, Sodium-dependent noradrenaline transporter (Homo sapiens, UniProt P23975); assay: Inhibition of [3H]noradrenaline uptake at human NET expressed in HEK293 cells after 10 mins by scintillation counting
[3] = target: T2, Sodium-dependent serotonin transporter (Homo sapiens, UniProt P31645); assay: Inhibition of [3H]serotonin uptake at human SERT expressed in HEK293 cells after 10 min by scintillation counting
Target sequence in this assay (P31645 whole entry): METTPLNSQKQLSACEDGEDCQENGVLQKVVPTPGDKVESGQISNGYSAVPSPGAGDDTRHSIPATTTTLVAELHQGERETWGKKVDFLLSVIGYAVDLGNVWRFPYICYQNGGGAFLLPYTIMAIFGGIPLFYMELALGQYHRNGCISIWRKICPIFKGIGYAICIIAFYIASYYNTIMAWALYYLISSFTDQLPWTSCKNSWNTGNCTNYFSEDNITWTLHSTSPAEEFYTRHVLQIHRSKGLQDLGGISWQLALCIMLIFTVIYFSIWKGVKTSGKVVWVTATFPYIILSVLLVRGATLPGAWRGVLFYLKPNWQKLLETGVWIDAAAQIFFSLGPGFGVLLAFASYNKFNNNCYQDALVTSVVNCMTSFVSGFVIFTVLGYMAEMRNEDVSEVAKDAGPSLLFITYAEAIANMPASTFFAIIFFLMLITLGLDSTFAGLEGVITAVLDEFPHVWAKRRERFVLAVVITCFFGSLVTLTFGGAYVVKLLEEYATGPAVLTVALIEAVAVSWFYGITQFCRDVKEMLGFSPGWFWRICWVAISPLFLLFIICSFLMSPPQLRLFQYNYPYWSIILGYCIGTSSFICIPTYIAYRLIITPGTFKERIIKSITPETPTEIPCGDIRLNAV

[4] = target: T1, Sodium-dependent noradrenaline transporter; assay: Inhibition of [3H]noradrenaline uptake at human NET expressed in HEK293 cells at 10 uM after 10 mins by scintillation counting
[5] = target: T2, Sodium-dependent serotonin transporter; assay: Inhibition of [3H]serotonin uptake at human SERT expressed in HEK293 cells at 10 uM after 10 min by scintillation counting
Target sequence in this assay (P31645 whole entry, looked up): as the sequence (P31645 whole entry) above

[6] = test system: Mus musculus; assay: Antidepressant activity in mouse assessed as decrease in immobility at 50 mg/kg, po administered 30 mins prior to testing by tail suspension test relative to vehicle control; format: functional; design: scale not given: the % may be the effect or the level left
Method in brief: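 Oral doses of 10–50 mg/kg (three doses) were given once, 30 min before testing. Mice were hung by adhesive tape 1 cm from the tail tip, 75 cm above the tabletop. Immobility was recorded for 5 min, scored blind, 10–12 mice per group, against vehicle controls. One-way ANOVA with Scheffe post hoc test; p<0.05 significant.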

[7] = test system: Mus musculus; assay: Toxicity in mouse assessed as increase in locomotor activity at 50 mg/kg, po up to 5 mins relative to vehicle treated control; format: organism-based; design: dose 50 mg/kg, route oral; conditions: in vivo
Method in brief: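 Mice were dosed orally at 50 mg/kg and 30 min later placed singly in new 35×35×35 cm plastic cages under dim light with sound attenuation. Activity was logged by a monitoring apparatus at intervals up to 30 min, and the 5 min point was analysed. Mean ± SEM; one-way ANOVA, Scheffe post hoc, versus control.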

T1 sequence (P23975 whole entry): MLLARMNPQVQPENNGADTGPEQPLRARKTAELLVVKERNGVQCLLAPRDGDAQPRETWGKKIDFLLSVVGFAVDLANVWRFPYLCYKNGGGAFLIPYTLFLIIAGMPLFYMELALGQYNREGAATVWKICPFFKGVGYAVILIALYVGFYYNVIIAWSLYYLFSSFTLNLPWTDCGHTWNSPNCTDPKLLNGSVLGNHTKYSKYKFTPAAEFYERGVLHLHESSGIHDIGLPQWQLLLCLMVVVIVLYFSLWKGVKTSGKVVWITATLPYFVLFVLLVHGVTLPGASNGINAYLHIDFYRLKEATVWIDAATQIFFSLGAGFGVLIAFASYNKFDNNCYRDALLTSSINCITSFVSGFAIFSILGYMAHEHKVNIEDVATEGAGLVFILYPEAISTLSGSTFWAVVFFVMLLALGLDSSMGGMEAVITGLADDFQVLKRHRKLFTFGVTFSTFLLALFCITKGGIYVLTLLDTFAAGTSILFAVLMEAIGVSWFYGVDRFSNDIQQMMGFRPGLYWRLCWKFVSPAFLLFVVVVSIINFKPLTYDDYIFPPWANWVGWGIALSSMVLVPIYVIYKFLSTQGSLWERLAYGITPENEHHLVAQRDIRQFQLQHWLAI
Chain of Sodium-dependent dopamine transporter (Q01959 whole entry): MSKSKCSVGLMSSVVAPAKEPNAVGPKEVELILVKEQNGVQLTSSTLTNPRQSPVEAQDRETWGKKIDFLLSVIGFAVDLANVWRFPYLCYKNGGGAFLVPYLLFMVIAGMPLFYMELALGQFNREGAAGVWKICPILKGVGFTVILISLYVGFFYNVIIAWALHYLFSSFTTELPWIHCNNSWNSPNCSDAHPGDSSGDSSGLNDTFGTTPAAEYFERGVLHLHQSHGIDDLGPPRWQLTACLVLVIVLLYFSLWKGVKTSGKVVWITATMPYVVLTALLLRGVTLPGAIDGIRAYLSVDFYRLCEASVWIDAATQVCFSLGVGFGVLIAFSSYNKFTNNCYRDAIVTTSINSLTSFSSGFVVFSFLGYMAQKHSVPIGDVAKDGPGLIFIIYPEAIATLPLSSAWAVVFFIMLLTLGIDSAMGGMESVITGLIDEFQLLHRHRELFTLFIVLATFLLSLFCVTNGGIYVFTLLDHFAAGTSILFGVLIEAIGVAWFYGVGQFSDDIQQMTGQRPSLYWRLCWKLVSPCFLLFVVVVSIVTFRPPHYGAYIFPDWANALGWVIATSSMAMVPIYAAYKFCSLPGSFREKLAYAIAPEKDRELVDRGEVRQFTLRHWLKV

SMILES | inhibition [1] | IC50 [2] | IC50 [3] | inhibition [4] | inhibition [5] | Activity [6] | Activity [7]
COc1ccc2cc(C(O)CCN3CCC(O)(Cc4ccccc4)CC3)ccc2c1Cl (racemic) | 73% | 800 nM | 427 nM | – | – | – | –
OC(CCN1CC=C(Cc2ccccc2)CC1)c1ccc(Cl)cc1 (racemic) | 61% | – | – | 50% | 56% | – | –
COc1ccc(C(O)CCN2CC=C(Cc3ccccc3)CC2)cc1 (racemic) | 57% | – | 768 nM | 62% | – | – | –
OC(CCN1CC=C(Cc2ccccc2)CC1)c1ccc2c(c1)CCO2 (racemic) | 49% | – | – | 88% | 74% | – | –
COc1ccc([C@H](O)[C@H](C)N2CC=C(Cc3ccccc3)CC2)cc1 (racemic) | 68% | – | – | 55% | 80% | – | –
COc1ccc2cc([C@H](O)[C@H](C)N3CCC(O)(Cc4ccccc4)CC3)ccc2c1Cl (racemic) | 22% | – | 357 nM | 55% | – | – | –
O=[N+]([O-])c1ccc(C(O)CCN2CC=C(Cc3ccccc3)CC2)cc1 (racemic) | 55% | – | – | 74% | 65% | – | –
C[C@H]([C@@H](O)c1cccc(F)c1)N1CC=C(Cc2ccccc2)CC1 (racemic) | 35% | – | – | 83% | 61% | – | –
OC(CCN1CC=C(Cc2ccccc2)CC1)c1ccc(F)cc1F (racemic) | 66% | – | – | 78% | 66% | – | –
COc1ccc(C(CN(C)C)C2(O)CCCCC2)cc1 (configuration not stated) [VENLAFAXINE] | – | – | – | – | – | 63% | Non-toxic
OC(CCN1CC=C(Cc2ccccc2)CC1)c1cccs1 (racemic) | 52% | – | – | 82% | 78% | – | –
C[C@@H]([C@@H](O)c1csc2ccccc12)N1CC=C(Cc2ccccc2)CC1 (racemic) | 77% | – | – | 34% | 33% | – | –
OC(CCN1CCC(O)(Cc2ccccc2)CC1)c1csc2ccccc12 (racemic) | 64% | – | – | 61% | 27% | – | –
Cc1ccc(C(O)CCN2CC=C(Cc3ccccc3)CC2)cc1 (racemic) | 30% | – | – | 83% | 62% | – | –
COc1ccc2cc([C@H](O)[C@@H](C)N3CCC(O)(Cc4ccccc4)CC3)ccc2c1Cl (racemic) | 51% | – | – | 63% | 80% | – | –
COc1ccc(C(O)CCN2CC=C(Cc3ccccc3)CC2)cc1OC (racemic) | 61% | – | – | 63% | 74% | – | –
C[C@@H]([C@@H](O)c1ccc(Cl)c(Cl)c1)N1CC=C(Cc2ccccc2)CC1 (racemic) | 64% | 531 nM | 367 nM | – | – | – | –
C[C@H]([C@@H](O)c1ccc(Cl)c(Cl)c1)N1CC=C(Cc2ccccc2)CC1 (racemic) | 56% | – | – | 36% | 38% | – | –
COc1ccc([C@H](O)[C@@H](C)N2CC=C(Cc3ccccc3)CC2)cc1 (racemic) | 70% | – | – | 62% | 59% | – | –
C[C@H]([C@@H](O)c1csc2ccccc12)N1CC=C(Cc2ccccc2)CC1 (racemic) | 75% | – | – | 78% | 55% | – | –
C[C@@H]([C@@H](O)c1cccc(F)c1)N1CC=C(Cc2ccccc2)CC1 (racemic) | 70% | – | – | 57% | 63% | – | –
